# Experimental data: ChEMBL document CHEMBL1145471, “Small molecule regulators of autophagy identified by an image-based high-throughput screen” (Proc Natl Acad Sci U S A, 2007)
# Tested on: H4
# Assay: Decrease in FYVE-RFP+ vesicle intensity per cell in human H4 cells after 2 hrs relative to control
# Type: functional
# Set-up: concentration or dose not given beside the values
# Summary of the method: (§1)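 H4 cells stably expressing FYVE-RFP (H4-FYVE), grown in DMEM with 10% FBS, penicillin/streptomycin and 2 mM L-glutamine at 37°C, 5% CO2, seeded in 96-well plates and exposed to compound. Fixed in 4% paraformaldehyde, nuclei stained with 3 μg/ml DAPI, FYVE-RFP+ vesicles quantified by high-throughput fluorescence microscopy against DMSO control. Triplicate wells, mean ± SD.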
row,SMILES,Activity
1,CC1(C)C(C=C(Cl)Cl)C1C(=O)OC(C#N)c1cccc(Oc2ccccc2)c1 (stereo not drawn) [ALPHA-CYPERMETHRIN],33.75%
2,CCCC[C@@H](C=O)NC(=O)[C@H](CC(C)C)NC(=O)OCc1ccccc1 [CALPEPTIN],58.44%
3,CC1(C)[C@@H](O)C[C@H]2[C@](C)(O)[C@@H]3CC[C@@H]4[C@@H](O)[C@@]3(C[C@@H](O)[C@@]21O)C[C@@]4(C)O [GRAYANOTOXIN III],45.44%

# Tested on: H4
# Assay: Effect on FYVE-RFP+ vesicle intensity per cell in human H4 cells after 2 hrs relative to control
# Type: functional
# Summary of the method: as §1
row,SMILES,Activity
1,C=C[C@H]1CN2CC[C@H]1C[C@H]2[C@H](O)c1ccnc2ccc(OC)cc12 [QUININE],70.35%

# Tested on: H4
# Assay: Increase in light chain 3-GFP+ autophagosome vesicle area per cell in human H4 cells at 6.9 uM after 24 hrs by high throughput fluorescence microscopy relative to control
# Type: functional
# Summary of the method: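 H4 cells stably expressing LC3-GFP, seeded in 96-well plates and exposed to compound for 24 h; screening concentrations were 3–12 μM, with rapamycin 0.22 μM and bafilomycin A1 0.40 μM. Cells fixed in 4% paraformaldehyde and stained with 3 μg/ml DAPI. Number, size and intensity of LC3-GFP spots measured by high-throughput fluorescence microscopy and expressed as percent of DMSO-treated wells. Rapamycin was the positive control. Triplicate wells, mean ± SD; experiments repeated three times.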
row,SMILES,Activity
1,O=S(=O)(c1cccc2c(Cl)cccc12)N1CCCNCC1,272.31%
2,CCCC[C@@H](C=O)NC(=O)[C@H](CC(C)C)NC(=O)OCc1ccccc1 [CALPEPTIN],207.34%
3,C=C[C@H]1CN2CC[C@H]1C[C@H]2[C@H](O)c1ccnc2ccc(OC)cc12 [QUININE],160.38%

# Tested on: H4
# Assay: Induction of light chain 3-GFP level in human H4 cells at 6.9 uM after 24 hrs by high throughput fluorescence microscopy relative to control
# Type: functional
# Summary of the method: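 H4 cells stably expressing LC3-GFP, grown in DMEM with 10% FBS, penicillin/streptomycin and 2 mM L-glutamine at 37°C, 5% CO2. Cells were seeded in 96-well plates and exposed to library compounds at 3–12 μM for 24 h, then fixed in 4% paraformaldehyde and stained with 3 μg/ml DAPI. LC3-GFP spot number, size and intensity were measured by high-throughput fluorescence microscopy and expressed relative to DMSO. Triplicates, mean ± SD.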
row,SMILES,Activity
1,O=S(=O)(c1cccc2c(Cl)cccc12)N1CCCNCC1,82.33%
2,CCCC[C@@H](C=O)NC(=O)[C@H](CC(C)C)NC(=O)OCc1ccccc1 [CALPEPTIN],128.87%
3,C=C[C@H]1CN2CC[C@H]1C[C@H]2[C@H](O)c1ccnc2ccc(OC)cc12 [QUININE],115.16%

# Tested on: H4
# Assay: Increase in light chain 3-GFP+ autophagosome vesicle number per cell in human H4 cells at 6.9 uM after 24 hrs by high throughput fluorescence microscopy relative to control
# Type: functional
# Summary of the method: (§2)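 H4 cells stably expressing LC3-GFP were grown in DMEM with 10% FBS and 2 mM L-glutamine at 37°C, 5% CO2. They were exposed to each compound for 24 h, with DMSO as negative and rapamycin as positive control. Cells were then fixed in 4% paraformaldehyde and stained with 3 μg/ml DAPI. High-throughput fluorescence imaging scored LC3-GFP spot number, size and intensity, expressed relative to DMSO. Mean ± SD of triplicates; experiments repeated three times.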
row,SMILES,Activity
1,O=S(=O)(c1cccc2c(Cl)cccc12)N1CCCNCC1,210.65%
2,CCCC[C@@H](C=O)NC(=O)[C@H](CC(C)C)NC(=O)OCc1ccccc1 [CALPEPTIN],177.07%
3,C=C[C@H]1CN2CC[C@H]1C[C@H]2[C@H](O)c1ccnc2ccc(OC)cc12 [QUININE],146.94%

# Tested on: H4
# Assay: Increase in light chain 3-GFP+ autophagosome vesicle intensity per cell in human H4 cells at 6.9 uM after 24 hrs by high throughput fluorescence microscopy relative to control
# Type: functional
# Summary of the method: as §2
row,SMILES,Activity
1,O=S(=O)(c1cccc2c(Cl)cccc12)N1CCCNCC1,447.81%
2,CCCC[C@@H](C=O)NC(=O)[C@H](CC(C)C)NC(=O)OCc1ccccc1 [CALPEPTIN],232.89%
3,C=C[C@H]1CN2CC[C@H]1C[C@H]2[C@H](O)c1ccnc2ccc(OC)cc12 [QUININE],165.01%

# Tested on: H4
# Assay: Increase in long-lived protein degradation in human H4 cells after 1 hr relative to control
# Type: functional
# Set-up: concentration or dose not given beside the values
row,SMILES,Activity
1,CC1(C)C(C=C(Cl)Cl)C1C(=O)OC(C#N)c1cccc(Oc2ccccc2)c1 (stereo not drawn) [ALPHA-CYPERMETHRIN],94.75%
2,CCCC[C@@H](C=O)NC(=O)[C@H](CC(C)C)NC(=O)OCc1ccccc1 [CALPEPTIN],73.3%
3,C=C[C@H]1CN2CC[C@H]1C[C@H]2[C@H](O)c1ccnc2ccc(OC)cc12 [QUININE],94.35%
4,CC1(C)[C@@H](O)C[C@H]2[C@](C)(O)[C@@H]3CC[C@@H]4[C@@H](O)[C@@]3(C[C@@H](O)[C@@]21O)C[C@@]4(C)O [GRAYANOTOXIN III],95.81%

# Tested on: H4
# Assay: Effect on FYVE-RFP+ vesicle intensity per cell in human H4 cells after 4 hrs relative to control
# Type: functional
# Summary of the method: as §1
row,SMILES,Activity
1,C=C[C@H]1CN2CC[C@H]1C[C@H]2[C@H](O)c1ccnc2ccc(OC)cc12 [QUININE],78.03%

# Tested on: H4
# Assay: Induction of light chain 3-GFP level in human H4 cells at 6.0 uM after 24 hrs by high throughput fluorescence microscopy relative to control
# Type: functional
# Summary of the method: (§3)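 H4 cells stably expressing LC3-GFP, kept in DMEM/10% FBS at 37°C, 5% CO2, were seeded in 96-well plates and exposed to compound for 24 h. Cells were then fixed in 4% paraformaldehyde and stained with 3 μg/ml DAPI. Automated fluorescence microscopy scored the number, size and intensity of LC3-GFP spots. Values are percent of DMSO wells, in triplicate, mean ± SD. Rapamycin served as positive control.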
row,SMILES,Activity
1,CC1(C)C(C=C(Cl)Cl)C1C(=O)OC(C#N)c1cccc(Oc2ccccc2)c1 (stereo not drawn) [ALPHA-CYPERMETHRIN],97.45%
2,CC1(C)[C@@H](O)C[C@H]2[C@](C)(O)[C@@H]3CC[C@@H]4[C@@H](O)[C@@]3(C[C@@H](O)[C@@]21O)C[C@@]4(C)O [GRAYANOTOXIN III],129.36%

# Tested on: H4
# Assay: Decrease in FYVE-RFP+ vesicle intensity per cell in human H4 cells after 4 hrs relative to control
# Type: functional
# Set-up: concentration or dose not given beside the values
# Summary of the method: as §1
row,SMILES,Activity
1,CC1(C)C(C=C(Cl)Cl)C1C(=O)OC(C#N)c1cccc(Oc2ccccc2)c1 (stereo not drawn) [ALPHA-CYPERMETHRIN],29.13%
2,CCCC[C@@H](C=O)NC(=O)[C@H](CC(C)C)NC(=O)OCc1ccccc1 [CALPEPTIN],63.28%
3,CC1(C)[C@@H](O)C[C@H]2[C@](C)(O)[C@@H]3CC[C@@H]4[C@@H](O)[C@@]3(C[C@@H](O)[C@@]21O)C[C@@]4(C)O [GRAYANOTOXIN III],39.37%

# Tested on: H4
# Assay: Effect on FYVE-RFP+ vesicle intensity per cell in human H4 cells after 8 hrs relative to control
# Type: functional
# Summary of the method: as §1
row,SMILES,Activity
1,C=C[C@H]1CN2CC[C@H]1C[C@H]2[C@H](O)c1ccnc2ccc(OC)cc12 [QUININE],60.7%

# Tested on: H4
# Assay: Increase in long-lived protein degradation in human H4 cells after 24 hrs relative to control
# Type: functional
# Set-up: concentration or dose not given beside the values
row,SMILES,Activity
1,CC1(C)C(C=C(Cl)Cl)C1C(=O)OC(C#N)c1cccc(Oc2ccccc2)c1 (stereo not drawn) [ALPHA-CYPERMETHRIN],103.75%
2,CCCC[C@@H](C=O)NC(=O)[C@H](CC(C)C)NC(=O)OCc1ccccc1 [CALPEPTIN],81.62%
3,C=C[C@H]1CN2CC[C@H]1C[C@H]2[C@H](O)c1ccnc2ccc(OC)cc12 [QUININE],103.56%
4,CC1(C)[C@@H](O)C[C@H]2[C@](C)(O)[C@@H]3CC[C@@H]4[C@@H](O)[C@@]3(C[C@@H](O)[C@@]21O)C[C@@]4(C)O [GRAYANOTOXIN III],91.03%

# Tested on: H4
# Assay: Decrease in FYVE-RFP+ vesicle intensity per cell in human H4 cells after 8 hrs relative to control
# Type: functional
# Set-up: concentration or dose not given beside the values
# Summary of the method: as §1
row,SMILES,Activity
1,CC1(C)C(C=C(Cl)Cl)C1C(=O)OC(C#N)c1cccc(Oc2ccccc2)c1 (stereo not drawn) [ALPHA-CYPERMETHRIN],58.22%
2,CCCC[C@@H](C=O)NC(=O)[C@H](CC(C)C)NC(=O)OCc1ccccc1 [CALPEPTIN],61.02%
3,CC1(C)[C@@H](O)C[C@H]2[C@](C)(O)[C@@H]3CC[C@@H]4[C@@H](O)[C@@]3(C[C@@H](O)[C@@]21O)C[C@@]4(C)O [GRAYANOTOXIN III],39.83%

# Tested on: H4
# Assay: Increase in light chain 3-GFP+ autophagosome vesicle number per cell in human H4 cells at 6.0 uM after 24 hrs by high throughput fluorescence microscopy relative to control
# Type: functional
# Summary of the method: as §3
row,SMILES,Activity
1,CC1(C)C(C=C(Cl)Cl)C1C(=O)OC(C#N)c1cccc(Oc2ccccc2)c1 (stereo not drawn) [ALPHA-CYPERMETHRIN],174.74%
2,CC1(C)[C@@H](O)C[C@H]2[C@](C)(O)[C@@H]3CC[C@@H]4[C@@H](O)[C@@]3(C[C@@H](O)[C@@]21O)C[C@@]4(C)O [GRAYANOTOXIN III],130.17%

# Tested on: H4
# Assay: Increase in long-lived protein degradation in human H4 cells after 2 hrs relative to control
# Type: functional
# Set-up: concentration or dose not given beside the values
row,SMILES,Activity
1,CC1(C)C(C=C(Cl)Cl)C1C(=O)OC(C#N)c1cccc(Oc2ccccc2)c1 (stereo not drawn) [ALPHA-CYPERMETHRIN],95.28%
2,CCCC[C@@H](C=O)NC(=O)[C@H](CC(C)C)NC(=O)OCc1ccccc1 [CALPEPTIN],68.3%
3,C=C[C@H]1CN2CC[C@H]1C[C@H]2[C@H](O)c1ccnc2ccc(OC)cc12 [QUININE],110.94%
4,CC1(C)[C@@H](O)C[C@H]2[C@](C)(O)[C@@H]3CC[C@@H]4[C@@H](O)[C@@]3(C[C@@H](O)[C@@]21O)C[C@@]4(C)O [GRAYANOTOXIN III],96.23%

# Tested on: H4
# Assay: Increase in light chain 3-GFP+ autophagosome vesicle area per cell in human H4 cells at 6.0 uM after 24 hrs by high throughput fluorescence microscopy relative to control
# Type: functional
# Summary of the method: (§4)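 H4 cells stably expressing LC3-GFP, seeded in 96-well plates and exposed to compound for 24 h; fixed in 4% paraformaldehyde, nuclei stained with 3 μg/ml DAPI. Automated fluorescence microscopy scored number, size and intensity of LC3-GFP spots; values expressed relative to DMSO-treated wells, rapamycin positive control. Triplicate wells, mean ± SD; experiments repeated three times.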
row,SMILES,Activity
1,CC1(C)C(C=C(Cl)Cl)C1C(=O)OC(C#N)c1cccc(Oc2ccccc2)c1 (stereo not drawn) [ALPHA-CYPERMETHRIN],200.12%
2,CC1(C)[C@@H](O)C[C@H]2[C@](C)(O)[C@@H]3CC[C@@H]4[C@@H](O)[C@@]3(C[C@@H](O)[C@@]21O)C[C@@]4(C)O [GRAYANOTOXIN III],154.31%

# Tested on: H4
# Assay: Increase in long-lived protein degradation in human H4 cells after 4 hrs relative to control
# Type: functional
# Set-up: concentration or dose not given beside the values
row,SMILES,Activity
1,CC1(C)C(C=C(Cl)Cl)C1C(=O)OC(C#N)c1cccc(Oc2ccccc2)c1 (stereo not drawn) [ALPHA-CYPERMETHRIN],98.36%
2,CCCC[C@@H](C=O)NC(=O)[C@H](CC(C)C)NC(=O)OCc1ccccc1 [CALPEPTIN],78.67%
3,C=C[C@H]1CN2CC[C@H]1C[C@H]2[C@H](O)c1ccnc2ccc(OC)cc12 [QUININE],99.32%
4,CC1(C)[C@@H](O)C[C@H]2[C@](C)(O)[C@@H]3CC[C@@H]4[C@@H](O)[C@@]3(C[C@@H](O)[C@@]21O)C[C@@]4(C)O [GRAYANOTOXIN III],90.49%

# Tested on: H4
# Assay: Increase in light chain 3-GFP+ autophagosome vesicle intensity per cell in human H4 cells at 6.0 uM after 24 hrs by high throughput fluorescence microscopy relative to control
# Type: functional
# Summary of the method: as §4
row,SMILES,Activity
1,CC1(C)C(C=C(Cl)Cl)C1C(=O)OC(C#N)c1cccc(Oc2ccccc2)c1 (stereo not drawn) [ALPHA-CYPERMETHRIN],208.14%
2,CC1(C)[C@@H](O)C[C@H]2[C@](C)(O)[C@@H]3CC[C@@H]4[C@@H](O)[C@@]3(C[C@@H](O)[C@@]21O)C[C@@]4(C)O [GRAYANOTOXIN III],210.65%
